Results: ChEMBL document CHEMBL1122741, “Substituted 5,6-dihydrofuro[3,2-f]-1,2-benzisoxazole-6-carboxylic acids: high-ceiling diuretics with uricosuric activity” (J Med Chem, 1984)
The source made the active and inactive calls. The calls are words filed in the database; no cut-off is given here.

Tested on: Canis familiaris
Assay: Na+ excretion mequiv /kg in conscious female dogs administered perorally during 0-6 hr
Format: ADME, organism-based, Canis lupus familiaris
Details: dog, in vivo, po
In short: (§1)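 Conscious female dogs dosed at 3 mg/kg po, except one reference at 10 mg/kg, one dose per dog. Urine collected to 6 h and centrifuged; heparinized venous plasma taken at each collection. Na+ and urate measured by standard methods, mean ± SEM over 0-6 h. Compared with vehicle by ANOVA/Duncan's test or unpaired t test.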

With `O=C(O)C1Cc2cc3c(-c4ccccc4F)noc3c(Cl)c2O1` (stereo in doubt; 30) as the compound, how does the “Na+ excretion” value read?
The value was 0.62 m equiv kg-1.

For `NS(=O)(=O)c1cc(C(=O)O)c(NCc2ccco2)cc1Cl` [FUROSEMIDE], which “Na+ excretion” value is on record?
Its value is 5.23 m equiv kg-1.

Tested on: Mus musculus
Assay: Na+ excretion mequiv /kg in saline-loaded mice administered at a dose 10 […] perorally
Format: ADME, organism-based
Details: in vivo, po
In short: (§2)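 Saline-loaded male mice, 16-30 g. Compound po in 0.2% hydroxypropylmethylcellulose at 10 mL/kg, vehicle alone for controls, followed by 0.9% saline po at 3% of body weight. Doses were 0.3-250 mg/kg po. Five mice per metabolism cage, four cages per dose, pooled urine collected for 4 h. Na+ reported as mean ± SEM mequiv/kg; ANOVA with Duncan's test or unpaired t test against control.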

Which “Na+ excretion” value does the source give for `O=C(O)C1Cc2cc3c(-c4ccccc4F)noc3c(Cl)c2O1` (stereo in doubt; 30) here?
Its value is 3.2 m equiv kg-1.

For `NS(=O)(=O)c1cc(C(=O)O)c(NCc2ccco2)cc1Cl` [FUROSEMIDE], which “Na+ excretion” value is on record?
The value was 7.9 m equiv kg-1.

Tested on: Mus musculus
Assay: Na+ excretion mequiv /kg in saline-loaded mice administered at a dose 2 […] perorally
Format: ADME, organism-based
Details: in vivo, po
In short: as §2

With `O=C(O)C1Cc2cc3c(-c4ccccc4F)noc3c(Cl)c2O1` (stereo in doubt; 30) as the compound, how does the “Na+ excretion” value read?
The value was 2.8 m equiv kg-1.

With `NS(=O)(=O)c1cc(C(=O)O)c(NCc2ccco2)cc1Cl` [FUROSEMIDE] as the compound, how does the “Na+ excretion” value read?
Its value is 3.7 m equiv kg-1.

Tested on: Mus musculus
Assay: Na+ excretion mequiv /kg in saline-loaded mice administered at a dose 50 […] perorally
Format: ADME, organism-based
Details: in vivo, po
In short: as §2

For `O=C(O)C1Cc2cc3c(-c4ccccc4F)noc3c(Cl)c2O1` (stereo in doubt; 30), which “Na+ excretion” value is on record?
The value was 3.5 m equiv kg-1.

Which “Na+ excretion” value does the source give for `NS(=O)(=O)c1cc(C(=O)O)c(NCc2ccco2)cc1Cl` [FUROSEMIDE] here?
Its value is 11.5 m equiv kg-1.

Tested on: not listed separately
Assay: Urate excreted in 6 Cebus monkey''s during 0-6 hr
Format: ADME
Details: in vivo
In short: (§3)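 Male and female Cebus monkeys, 4-6 per group, fasted for 6 h after dosing, water ad libitum. 20 mg/kg in 0.2% hydroxypropylmethylcellulose at 1.0 mL/kg by nasogastric tube, then water load of 5% body weight. Urine collected in metabolism pans at 2, 6 and 24 h and assayed for uric acid. Urate in mg/kg over 0-6 h, mean ± SEM.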

Which Excretion does the source give for `O=C(O)C1Cc2cc3c(-c4ccccc4F)noc3c(Cl)c2O1` (stereo in doubt; 30) here?
Its Excretion is 8.32 mg/kg.

Species on record: Canis familiaris
Assay: Urate excreted in female dogs during 0-6 hr
Format: ADME, organism-based, Canis lupus familiaris
Details: dog, in vivo
In short: as §1

For `O=C(O)C1Cc2cc3c(-c4ccccc4F)noc3c(Cl)c2O1` (stereo in doubt; 30), which Excretion is on record?
Its Excretion is 1.25 mg/kg.

Tested on: not listed separately
Assay: urate excreted in 4 Cebus monkey''s during 0-6 hr
Format: ADME
Details: in vivo
In short: as §3

For `NS(=O)(=O)c1cc(C(=O)O)c(NCc2ccco2)cc1Cl` [FUROSEMIDE], which Excretion is on record?
The Excretion was 4.03 mg/kg.

Species on record: Canis familiaris
Assay: urate excreted in female dogs during 0-6 hr
Format: ADME, organism-based, Canis lupus familiaris
Details: dog, in vivo
In short: as §1

For `NS(=O)(=O)c1cc(C(=O)O)c(NCc2ccco2)cc1Cl` [FUROSEMIDE], which Excretion is on record?
Its Excretion is 0.7 mg/kg.

Tested on: Canis familiaris
Assay: ED5(natriuretic potency) is the oral dose(mg/kg) required to produce an excretion of 5 milliequivalents of Na+per kilogram during 0-6 hr in female dogs (Highest dose tested was 30 mg/kg)
Format: functional, Canis lupus familiaris
Details: not given
In short: (§4)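 Female dogs, conscious, one oral dose per dog per experiment. Urine collected and centrifuged; venous plasma drawn at each collection time. Samples assayed for Na+, K+, Cl-, urate and glucose by standard methods. Cumulative Na+ output expressed as mequiv/kg over 6 h, at least two dogs/dose. ED5 read from regression of Na+ excretion against log dose.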

For `O=C(O)C1Cc2cc3c(-c4ccccc4)noc3c(Cl)c2O1` (stereo not given), which ED5 is on record?
Its ED5 is 13.5 mg/kg.

With `Cc1c2c(cc3c(-c4ccccc4F)noc13)CC(C(=O)O)O2` (stereo not given) as the compound, how does the ED5 read?
The ED5 was 0.79 mg/kg.

For `OCC1Cc2cc3c(-c4ccccc4F)noc3c(Cl)c2O1` (stereo not given), which ED5 is on record?
Its ED5 is 21 mg/kg.

For `NS(=O)(=O)c1cc(C(=O)O)c(NCc2ccco2)cc1Cl` [FUROSEMIDE], which ED5 is on record?
The ED5 was 3.5 mg/kg.

Tested on: Canis familiaris
Assay: ED5(natriuretic potency) is the oral dose(mg/kg) required to produce an excretion of 5 milliequivalents of Na+per kilogram during 0-6 hr in female dogs (Highest dose tested was 30 mg/kg); Inactive
Format: functional, organism-based
Set-up: dose 30 mg/kg
Details: Canis lupus familiaris
In short: as §4

With `CCc1noc2c(Cl)c3c(cc12)CC(C(=O)O)O3` (stereo not given) as the compound, how does the ED5 read?
Its ED5 is “inactive”.

With `CC(C)Cc1noc2c(Cl)c3c(cc12)CC(C(=O)O)O3` (stereo not given) as the compound, how does the ED5 read?
Its ED5 is “inactive”.

Tested on: Mus musculus
Assay: ED6 (natriuretic potency) is the oral dose(mg/kg) required to produce an excretion of 6 milliequivalents of Na+per kilogram during 0-4 hr in male mice (Highest dose tested was 50 mg/kg)
Format: functional
Details: not given
In short: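 Male mice, 16-30 g, fed ad libitum beforehand. Compound in 0.2% hydroxypropylmethylcellulose given po at 10 mL/kg, then 0.9% saline po at 3% of body weight. Five mice pooled per metabolism cage, four cages per dose. Combined urine collected 0-4 h and assayed for Na+, K+, Cl-, uric acid as mequiv/kg per cage. ED6 from regression of Na+ against log dose.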

Which ED6 does the source give for `CCc1noc2c(Cl)c3c(cc12)CC(C(=O)O)O3` (stereo not given) here?
Its ED6 is 6.8 mg/kg.

Which ED6 does the source give for `O=C(O)C1Cc2cc3c(-c4ccccc4)noc3c(Cl)c2O1` (stereo not given) here?
Its ED6 is 55 mg/kg.

For `Cc1c2c(cc3c(-c4ccccc4F)noc13)CC(C(=O)O)O2` (stereo not given), which ED6 is on record?
The ED6 was 7.25 mg/kg.

With `OCC1Cc2cc3c(-c4ccccc4F)noc3c(Cl)c2O1` (stereo not given) as the compound, how does the ED6 read?
The ED6 was 30 mg/kg.

With `CC(C)Cc1noc2c(Cl)c3c(cc12)CC(C(=O)O)O3` (stereo not given) as the compound, how does the ED6 read?
Its ED6 is 0.47 mg/kg.

With `NS(=O)(=O)c1cc(C(=O)O)c(NCc2ccco2)cc1Cl` [FUROSEMIDE] as the compound, how does the ED6 read?
Its ED6 is 5 mg/kg.

Tested on: Rattus norvegicus
Assay: ED2(natriuretic potency) is the oral dose(mg/kg) required to produce an excretion of 2 milliequivalents of Na+per kilogram during 0-4 hr in female rats (Highest dose tested was 100 mg/kg)
Format: functional
Details: not given
In short: (§5)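 Female Sprague-Dawley rats, 175-225 g, on sucrose and water for 18 h, given 5 mg DOCA sc 2 h before dosing. Compound in 0.2% methylcellulose given by gavage at 2 mL/kg, then a 30 mL/kg load of 0.34% NaCl/0.69% KCl. Individual metabolism cages, urine collected 0-4 h for Na+, K+, Cl-. Two-stage two-dose screen at 2 rats/dose, then at least four doses at 4 rats/dose. ED2 taken from regression of Na+ excretion against log dose.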

With `CCc1noc2c(Cl)c3c(cc12)CC(C(=O)O)O3` (stereo not given) as the compound, how does the ED2 read?
The ED2 was 3.8 mg/kg.

Which ED2 does the source give for `O=C(O)C1Cc2cc3c(-c4ccccc4)noc3c(Cl)c2O1` (stereo not given) here?
Its ED2 is 27.3 mg/kg.

For `Cc1c2c(cc3c(-c4ccccc4F)noc13)CC(C(=O)O)O2` (stereo not given), which ED2 is on record?
Its ED2 is over 100 mg/kg.

Which ED2 does the source give for `CC(C)Cc1noc2c(Cl)c3c(cc12)CC(C(=O)O)O3` (stereo not given) here?
Its ED2 is 0.23 mg/kg.

With `NS(=O)(=O)c1cc(C(=O)O)c(NCc2ccco2)cc1Cl` [FUROSEMIDE] as the compound, how does the ED2 read?
The ED2 was 9.5 mg/kg.

Tested on: Rattus norvegicus
Assay: ED2(natriuretic potency) is the oral dose(mg/kg) required to produce an excretion of 2 milliequivalents of Na+per kilogram during 0-4 hr in female rats (Highest dose tested was 100 mg/kg); Inactive
Format: functional, organism-based
Set-up: dose 100 mg/kg
Details: not given
In short: as §5

Which ED2 does the source give for `OCC1Cc2cc3c(-c4ccccc4F)noc3c(Cl)c2O1` (stereo not given) here?
The ED2 was “inactive”.
